This is an account of results in PMC11522000 (Nature Microbiology, 2024).

One may read the half-life as the time needed for the level to fall by half in the phase considered. Usually CC50 stands for the concentration at which the toxic effect on the cells reaches its halfway point. Usually solubility stands for how much of the substance goes into solution per volume. Low readings indicate a poorly soluble substance, high ones a readily soluble substance. One may read the IC50 as the point on the concentration scale where inhibition reaches its midpoint. Broadly, the EC50 is the concentration that produces a half-maximal response.

Series [1] has as its system C. parvum. The series is described as follows: Host cell invasion assay. The series is classed as cell-based, Cryptosporidium parvum. The conditions noted are these: HCT-8, 3 h; EDI048 and KDU731 20 µM, wiskostatin 11.3 µM. An outline of the steps:
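HCT-8 monolayers were 95–100% confluent. Compounds were added at twice the final concentration 1 h before infection with 50,000 primed oocysts per well. Plates were kept 3 h at 37 °C, 5% CO2, then washed with PBS-0.1% Tween 20, fixed in 4% PFA for 15 min at room temperature, permeabilized with 0.25% Triton X-100 and blocked in 4% BSA. Vacuoles were stained with fluorescein-VVL and nuclei with Hoechst, then imaged.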

Series [2] in a line: Stability in intestinal S9 fraction. Format: in vitro ADME. The conditions noted are these: human. An outline of the steps: (§1)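 Test compound added to intestinal S9 fraction of each species to start the reaction. Incubated in a shaking water bath at 37 °C, with samples taken at sequential timepoints. Samples quenched with ice-cold acetonitrile and analysed by LC-MS/MS. Half-life calculated from the rate of parent compound depletion.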

Series [3] is described as follows: Stability in intestinal S9 fraction. Format: in vitro ADME. The conditions noted are these: mouse. An outline of the steps:
as §1

The test system of series [4] is C. parvum. Kind of series: Mouse efficacy study. The conditions noted are these: oral 10 mg kg^−1, 5 days; nitazoxanide 100 mg kg^−1. The series is classed as in vivo, C57BL/6 IFN-γ-knockout mice.
Another series is described as follows: Cytotoxicity assay. The series is classed as cell-based, human. The conditions noted are these: human, HepG2 cells (ATCC CRL-10741), HepG2 CC50, 96 h.
Series [5] can be described thus: High-throughput equilibrium solubility. Format: physicochemical. The conditions noted are these: thermodynamic from solid. In short, it runs like this:
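Equilibrium solubility was measured by a miniaturized shake-flask method with HPLC quantification.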

The target of a further series is T1, CpPI(4)K (Cryptosporidium parvum, UniProt Q5CVD3).
T1 sequence (Q5CVD3 1-1114): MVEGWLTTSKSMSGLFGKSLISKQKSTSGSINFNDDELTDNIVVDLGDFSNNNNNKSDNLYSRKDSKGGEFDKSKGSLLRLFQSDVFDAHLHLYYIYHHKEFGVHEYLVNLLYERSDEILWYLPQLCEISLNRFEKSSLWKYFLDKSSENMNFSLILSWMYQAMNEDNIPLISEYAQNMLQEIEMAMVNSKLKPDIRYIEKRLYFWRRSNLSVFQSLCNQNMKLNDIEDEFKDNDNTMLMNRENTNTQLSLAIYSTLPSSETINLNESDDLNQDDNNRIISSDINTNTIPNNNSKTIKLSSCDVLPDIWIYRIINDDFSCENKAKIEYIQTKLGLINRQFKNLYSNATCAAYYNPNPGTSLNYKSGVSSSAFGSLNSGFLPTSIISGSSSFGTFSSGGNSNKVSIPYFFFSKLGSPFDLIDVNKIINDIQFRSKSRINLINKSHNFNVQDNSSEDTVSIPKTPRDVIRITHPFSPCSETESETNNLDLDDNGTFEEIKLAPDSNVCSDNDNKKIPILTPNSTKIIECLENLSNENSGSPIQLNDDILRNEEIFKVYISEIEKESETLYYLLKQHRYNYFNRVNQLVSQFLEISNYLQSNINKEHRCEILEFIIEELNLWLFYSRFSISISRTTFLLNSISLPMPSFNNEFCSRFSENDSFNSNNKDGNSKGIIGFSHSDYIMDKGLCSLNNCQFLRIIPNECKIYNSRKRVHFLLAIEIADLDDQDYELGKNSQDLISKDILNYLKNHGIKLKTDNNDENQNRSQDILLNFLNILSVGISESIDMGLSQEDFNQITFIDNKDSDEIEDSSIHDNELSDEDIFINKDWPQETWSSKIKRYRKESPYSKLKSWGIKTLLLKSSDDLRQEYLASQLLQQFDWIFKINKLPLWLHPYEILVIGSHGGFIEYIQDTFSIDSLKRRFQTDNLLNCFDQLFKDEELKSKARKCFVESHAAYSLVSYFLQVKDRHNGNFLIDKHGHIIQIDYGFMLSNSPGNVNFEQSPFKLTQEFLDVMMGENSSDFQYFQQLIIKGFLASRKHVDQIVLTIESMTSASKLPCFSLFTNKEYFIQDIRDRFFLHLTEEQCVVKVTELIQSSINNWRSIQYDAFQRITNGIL
Kind of series: PI. The series is classed as biochemical, C. parvum. Conditions: CpPI(4)K IC50, 3 μM ATP. An outline of the steps:
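Enzyme was pre-incubated with compound for 5 min at room temperature. The reaction was started with substrate mix at twice final strength (PI, ATP, Tris-HCl pH 7.5, DTT, 0.05% Triton X-100, MnCl2) and run 50 min at room temperature. ADP was measured by ADP-Glo luminescence. IC50s came from in-plate duplicate 10-point 3-fold dilutions, with DMSO and reference-inhibitor controls. The C. parvum enzymes (wild type and mutants) were full-length proteins expressed from baculovirus in Sf21 cells.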

Series [6] can be described thus: Systemic exposure in the mouse efficacy studies. Conditions: mouse efficacy study, 10 mg kg^−1 oral. Format: in vivo.
The nature of series [7]: Hepatocytes metabolic stability. Conditions: mouse. The series is classed as in vitro ADME. In short, it runs like this: (§2)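 Test compound was incubated with liver microsomes or hepatocytes of each species, and parent depletion was quantified by LC-MS/MS. From this, in vitro half-life and intrinsic clearance were derived, along with predicted metabolic clearance and hepatic extraction ratio.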

A further series concerns the target HsPI(4)K (Homo sapiens, UniProt Q9UBF8). The series is described as follows: PI. The series is classed as biochemical. Conditions: HsPI(4)K IC50, 3 μM ATP.
In series [8] the test system is C. parvum. The series is described as follows: Cytopathic effect. The series is classed as cell-based, Cryptosporidium parvum. The conditions noted are these: read-out: Cp CPE EC50; C. parvum, HCT-8, 48 h. In short, it runs like this:
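HCT-8 cells were grown at 37 °C, 5% CO2 in RPMI-1640 with 10% heat-inactivated FBS. Oocysts were excysted in 10 mM HCl/HBSS for 10 min at 37 °C, then in 2 mM sodium taurocholate in L-15/UltraCULTURE medium for 5 min. Infected cells were seeded onto pre-spotted compound (10-point, 3-fold dilution; DMSO and reference-inhibitor controls) and incubated 48 h. Cells were then lysed for a viability read-out, and concentration-response curves were fitted.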
In general terms: Cytopathic effects are the visible damage that an infection or toxin causes in cultured cells.

Series [9] is described as follows: Plasma stability. Format: in vitro ADME. The conditions noted are these: mouse. In short, it runs like this: (§3)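 Test compound was added to plasma and incubated at 37 °C in a shaking water bath, with samples taken at sequential timepoints. Samples were quenched with ice-cold acetonitrile and analysed by LC-MS/MS, and half-life was calculated from the depletion rate.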

Series [10] in a line: Hepatocytes metabolic stability. Format: in vitro ADME. Conditions: human. In short, it runs like this:
as §2

Series [11] in a line: Plasma stability. Format: in vitro ADME. Conditions: human. In short, it runs like this:
as §3

The subject of series [12] is C. parvum. The series is described as follows: Time-kill assay, nanoluciferase-expressing C. parvum. Format: cell-based, Cryptosporidium parvum.
The subject of series [13] is C. parvum. The series is described as follows: Washout assay, nanoluciferase-expressing C. parvum. Format: cell-based, Cryptosporidium parvum. Conditions: regardless of the stage of drug exposure. An outline of the steps:
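HCT-8 cells were grown to ~90% confluence, then infected with 400 nanoluciferase-expressing oocysts per well. Before infection, oocysts were primed for excystation with 10 mM HCl in water (10 min, 37 °C), then 2 mM sodium taurocholate in DPBS with Ca/Mg (10 min, 16 °C). Luminescence was read over time. RLU taken soon after infection served as day 0 and was used to normalize each timepoint.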

≈ marks a conversion by molar mass, not a printed value. Bounds are passed on as bounds.

HsPI(4)K, sequence (Q9UBF8 523-816 limits assumed): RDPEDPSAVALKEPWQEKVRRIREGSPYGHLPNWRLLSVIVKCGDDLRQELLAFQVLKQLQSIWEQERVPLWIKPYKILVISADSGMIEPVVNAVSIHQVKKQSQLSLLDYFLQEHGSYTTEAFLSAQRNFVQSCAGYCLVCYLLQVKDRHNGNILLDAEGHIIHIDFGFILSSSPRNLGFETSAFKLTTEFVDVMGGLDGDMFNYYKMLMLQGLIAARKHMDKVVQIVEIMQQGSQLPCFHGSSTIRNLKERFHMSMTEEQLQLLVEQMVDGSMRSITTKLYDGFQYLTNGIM

On to `CN(C)C[C@H](O)Cn1c2ccc(Br)cc2c2cc(Br)ccc21` (racemic) [wiskostatin, reference compound], for which the sporozoite invasion entry with C. parvum [1] was “prevented sporozoite invasion and formation of trophozoites”.
For the molecule `CNC(=O)c1ccc(-c2cnn3ccc(C(=O)N(CCC(=O)OCC(=O)N(C)C)c4ccc(Cl)cc4)cc23)cc1` [Compound 3, 2-(dimethylamino)-2-oxoethyl 3-(N-(4-chlorophenyl)-3-(4-(methylcarbamoyl)phenyl)pyrazolo[1,5-a]pyridine-5-carboxamido)propanoate], the half-life was 45 min in [2], 9.2 min in series [3] and under 2.8 min in series [7] (hepatocytes). Also, in the series on C. parvum [4], the “efficacy in the mouse model” value is “inactive in vitro and in vivo”. In addition, in “Cytotoxicity assay”, the CC50 at 96 h was 38.2 µM. Moreover, the solubility in [5] (FaSSIF) amounted to 355 µM (≈ 200 µg/mL); in series [5] (pH 6.8, aqueous buffer), 11 µM (≈ 6.18 µg/mL). Moreover, the IC50 against CpPI(4)K turned out to be 5 nM; at HsPI(4)K it was 1030 ± 485 nM. In series [6], the “AUC (time 0 to last timepoint)” value is recorded as “<LLOQ^f”. In series [6], the Cmax result is listed as “<LLOQ^f”. Also, the “Hepatocytes ER” value in [7] was 93%.
In the case of `CNC(=O)c1ccc(-c2cnn3ccc(C(=O)N(C[C@H]4CCC(=O)O4)c4ccc(OC(F)(F)F)cc4)cc23)cc1` [Compound 4, (R)-3-(4-(methylcarbamoyl)phenyl)-N-((5-oxotetrahydrofuran-2-yl)methyl)-N-(4-(trifluoromethoxy)phenyl)pyrazolo[1,5-a]pyridine-5-carboxamide], the half-life in series [2] is 215 min; in [3], 96 min; in the series “Plasma stability [9]”, under 5 min; in series [10] (hepatocytes) it was 4.8 min; in the series “Plasma stability [11]”, over 120 min. Besides, the half-maximal effective concentration (EC50) in the series with C. parvum [8] was determined as 349 ± 181 nM. The “efficacy in the mouse model” value in the series with C. parvum [4] was “poor in vivo efficacy”. In the series “Cytotoxicity assay”, the 50% cytotoxic concentration (CC50) at 96 h came to 32.2 µM. The amount in solution in series [5] (pH 6.8, aqueous buffer) (solubility) came to 37 µM (≈ 20.4 µg/mL). For the same molecule, in series [10], the “Hepatocytes ER” value is 95%. Further, the IC50 against CpPI(4)K is 18 ± 11 nM; against HsPI(4)K, 1380 ± 130 nM.
`CC(=O)Oc1ccccc1C(=O)Nc1ncc([N+](=O)[O-])s1` [NTZ, Nitazoxanide, reference compound]: in the series with C. parvum [12], the parasiticidal or parasitistatic entry is reported as “static”. Moreover, the “efficacy in the mouse model” value in the series with C. parvum [4] is on record as “not efficacious”. Besides, the 50% cytotoxic concentration (CC50) at 96 h in “Cytotoxicity assay” was determined as 34.9 µM. Further, the “washout: cidal activity” value in the series with C. parvum [13] is given as “not cidal”. Further, the 50% inhibitory concentration (IC50) against CpPI(4)K is over 10000 nM; against HsPI(4)K it was over 30000 nM.
